Laboratory results: ChEMBL document CHEMBL3576822 (J Med Chem, 2015)
Activity calls are given as the source filed them. The calls are words filed in the database; no cut-off is given here. Residues, ends and D or L forms follow the SMILES beside them.

Columns and labels:
[1] = molecular target: T1, Neuropeptide Y receptor type 1 (Homo sapiens) (UniProt P25929); assay: Agonist activity at human neuropeptide Y Y1 receptor expressed in COS-7 cells cotransfected with chimeric Gi/q protein assessed as inositol phosphate accumulation at 1 uM after 2 hrs by anion exchange chromatography; type: functional, cell-based
T1 sequence (whole entry): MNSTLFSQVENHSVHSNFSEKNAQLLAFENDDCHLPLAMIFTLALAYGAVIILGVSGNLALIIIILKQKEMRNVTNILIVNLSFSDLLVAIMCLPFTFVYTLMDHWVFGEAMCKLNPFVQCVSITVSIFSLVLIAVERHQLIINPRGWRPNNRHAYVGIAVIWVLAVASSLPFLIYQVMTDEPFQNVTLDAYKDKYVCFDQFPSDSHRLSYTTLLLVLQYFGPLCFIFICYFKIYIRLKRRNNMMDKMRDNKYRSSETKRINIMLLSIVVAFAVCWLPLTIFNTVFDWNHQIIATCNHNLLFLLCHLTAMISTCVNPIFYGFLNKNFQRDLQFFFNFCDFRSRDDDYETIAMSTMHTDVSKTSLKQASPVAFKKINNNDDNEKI
Method in brief: (§1)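 COS-7 cells stably co-expressing the corresponding human Y receptor plus a chimeric Gi/q protein; single high concentration tested in inositol phosphate accumulation; response as % of NPY response at each receptor; SEM over two biological replicates.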

[2] = molecular target: T2, Neuropeptide Y receptor type 2 (Homo sapiens, UniProt P49146); assay: Agonist activity at human neuropeptide Y Y2 receptor expressed in COS-7 cells cotransfected with chimeric Gi/q protein assessed as inositol phosphate accumulation after 2 hrs by anion exchange chromatography; type: functional, cell-based
T2 sequence (P49146 whole entry): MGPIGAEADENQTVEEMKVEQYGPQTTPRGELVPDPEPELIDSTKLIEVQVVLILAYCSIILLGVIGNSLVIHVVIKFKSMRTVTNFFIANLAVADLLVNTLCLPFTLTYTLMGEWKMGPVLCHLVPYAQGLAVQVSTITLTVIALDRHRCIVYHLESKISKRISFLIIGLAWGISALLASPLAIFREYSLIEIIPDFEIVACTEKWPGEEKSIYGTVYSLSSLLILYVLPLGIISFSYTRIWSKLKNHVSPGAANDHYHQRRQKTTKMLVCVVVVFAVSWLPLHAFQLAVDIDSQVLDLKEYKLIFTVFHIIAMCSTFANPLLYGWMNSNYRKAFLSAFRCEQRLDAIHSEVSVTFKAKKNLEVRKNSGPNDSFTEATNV
Method in brief: (§2)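 Inositol phosphate turnover in COS-7 cells stably co-expressing human Y2 receptor and chimeric Gi/q protein; concentration-response curves, responses as % of maximum Y2 activity; SEM over two biological replicates.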

[3] = molecular target: T3, Neuropeptide Y receptor type 5 (Homo sapiens) (UniProt Q15761); assay: Agonist activity at human neuropeptide Y Y5 receptor expressed in COS-7 cells cotransfected with chimeric Gi/q protein assessed as inositol phosphate accumulation at 1 uM after 2 hrs by anion exchange chromatography; type: functional, cell-based; method in brief: as §1
T3 sequence (whole entry): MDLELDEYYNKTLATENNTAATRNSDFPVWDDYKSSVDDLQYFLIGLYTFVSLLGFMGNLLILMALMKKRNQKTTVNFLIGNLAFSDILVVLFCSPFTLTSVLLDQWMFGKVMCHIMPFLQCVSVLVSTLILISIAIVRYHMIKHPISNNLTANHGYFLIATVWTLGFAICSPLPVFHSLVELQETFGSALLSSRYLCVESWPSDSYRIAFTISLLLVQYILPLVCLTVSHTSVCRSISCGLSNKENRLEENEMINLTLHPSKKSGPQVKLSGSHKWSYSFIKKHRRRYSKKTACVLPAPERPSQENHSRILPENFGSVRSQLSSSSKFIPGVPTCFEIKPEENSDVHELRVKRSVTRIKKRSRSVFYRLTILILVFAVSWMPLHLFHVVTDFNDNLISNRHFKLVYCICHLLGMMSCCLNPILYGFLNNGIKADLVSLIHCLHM

[4] = molecular target: T4, Growth hormone secretagogue receptor type 1 (Homo sapiens, UniProt Q92847); assay: Inverse agonist activity at human GHSR1a receptor expressed in COS-7 cells assessed as inositol phosphate accumulation after 2 hrs by anion exchange chromatography relative to control; type: functional, cell-based
T4 sequence (Q92847 whole entry): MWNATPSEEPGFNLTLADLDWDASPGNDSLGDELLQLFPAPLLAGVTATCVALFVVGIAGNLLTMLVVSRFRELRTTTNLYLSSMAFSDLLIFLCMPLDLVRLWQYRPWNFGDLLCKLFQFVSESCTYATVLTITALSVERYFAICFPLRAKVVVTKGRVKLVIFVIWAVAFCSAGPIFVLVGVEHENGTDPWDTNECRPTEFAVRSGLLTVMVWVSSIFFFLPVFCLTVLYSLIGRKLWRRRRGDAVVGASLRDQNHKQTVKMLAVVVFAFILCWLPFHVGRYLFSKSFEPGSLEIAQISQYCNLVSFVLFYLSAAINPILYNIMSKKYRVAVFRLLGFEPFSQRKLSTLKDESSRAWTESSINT

[5] = molecular target: T4, Growth hormone secretagogue receptor type 1; assay: Inverse agonist activity at human GHSR1a receptor expressed in COS-7 cells assessed as inositol phosphate accumulation after 2 hrs by anion exchange chromatography; type: functional, cell-based
[6] = molecular target: T5, Neuropeptide Y receptor type 2 (Homo sapiens) (UniProt P49146); assay: Agonist activity at human neuropeptide Y Y2 receptor expressed in COS-7 cells cotransfected with chimeric Gi/q protein assessed as inositol phosphate accumulation after 2 hrs by anion exchange chromatography relative to control; type: functional, cell-based; method in brief: as §2
T5 sequence (whole entry): T2 sequence (P49146 whole entry)

[7] = molecular target: T2, Neuropeptide Y receptor type 2; assay: Displacement of [125I]PYY from human neuropeptide Y Y2 receptor expressed in HEK293 cells cotransfected with eYFP fusion protein after 2 hrs by competitive receptor binding assay; type: cell-based
Method in brief: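 Competitive binding against 125I-PYY in HEK-293 cells stably expressing human Y2 receptor; concentration-response curves.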

[8] = molecular target: Neuropeptide Y receptor type 4 (Homo sapiens) (UniProt P50391); assay: Agonist activity at human neuropeptide Y Y4 receptor expressed in COS-7 cells cotransfected with chimeric Gi/q protein assessed as inositol phosphate accumulation at 1 uM after 2 hrs by anion exchange chromatography; type: functional, cell-based; method in brief: as §1
Chain of Neuropeptide Y receptor type 4 (Homo sapiens) (P50391 whole entry, the tested form may be a part): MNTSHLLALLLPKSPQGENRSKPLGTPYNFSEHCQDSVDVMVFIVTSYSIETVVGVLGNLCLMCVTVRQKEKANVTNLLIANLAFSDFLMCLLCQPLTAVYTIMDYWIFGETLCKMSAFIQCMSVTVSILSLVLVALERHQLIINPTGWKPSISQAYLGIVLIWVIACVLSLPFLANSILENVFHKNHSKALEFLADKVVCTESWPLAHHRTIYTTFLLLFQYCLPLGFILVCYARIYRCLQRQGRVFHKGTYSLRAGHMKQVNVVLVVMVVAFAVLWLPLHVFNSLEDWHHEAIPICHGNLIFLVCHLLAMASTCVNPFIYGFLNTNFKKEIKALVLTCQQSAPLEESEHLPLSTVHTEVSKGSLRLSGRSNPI

[9] = molecular target: T4, Growth hormone secretagogue receptor type 1; assay: Displacement of [125I]ghrelin from human eYFP-fused ghrelin receptor expressed in COS7 cells after 75 mins by competitive receptor binding assay; type: cell-based, COS-7
[10] = test system: Mus musculus; assay: Effect on food intake in diet-induced obese C57BL/6JRj mouse at 500 nM/kg, sc; type: functional, organism-based
Method in brief: (§3)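 Freely fed diet-induced obese mice, saline control group; single acute dose, SC at 500 nM/kg or IP at 50, 100 or 250 nM/kg; cumulative food intake and body weight recorded.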

[11] = test system: Mus musculus; assay: Effect on body weight in diet-induced obese C57BL/6JRj mouse at 500 nM/kg, sc; type: functional, organism-based; method in brief: as §3
[12] = test system: Mus musculus; assay: Decrease in food intake in diet-induced obese C57BL/6JRj mouse at 0.25 nM/h, sc administered via osmotic minipumps daily for 14 days; type: functional, organism-based
[13] = test system: Mus musculus; assay: Effect on food intake in diet-induced obese C57BL/6JRj mouse at 50 to 250 nM/kg, ip; type: functional, organism-based; method in brief: as §3
[14] = test system: Mus musculus; assay: Effect on body weight in diet-induced obese C57BL/6JRj mouse at 50 to 250 nM/kg, ip; type: functional, organism-based; method in brief: as §3
[15] = test system: Mus musculus; assay: Effect on food intake in diet-induced obese C57BL/6JRj mouse at 100 nM/kg, ip administered daily for 10 days; type: functional, organism-based
Method in brief: (§4)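 Freely fed diet-induced obese mice randomized to groups, saline as control; daily IP injection at 100 nM/kg for 10 days; cumulative food intake and body weight tracked in parallel; drug-by-time interaction analysed by repeated-measures ANOVA.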

[16] = test system: Mus musculus; assay: Effect on body weight in diet-induced obese C57BL/6JRj mouse at 100 nM/kg, ip administered daily for 10 days; type: functional, organism-based; method in brief: as §4
[17] = test system: Mus musculus; assay: Effect on body weight in diet-induced obese C57BL/6JRj mouse at 0.25 nM/h, sc administered via osmotic minipumps daily for 14 days; type: functional, organism-based

Row | Efficacy [1] [%] | EC50 [2] [nM] | Efficacy [3] [%] | Efficacy [4] [%] | EC50 [5] [nM] | Efficacy [6] [%] | IC50 [7] [nM] | Efficacy [8] [%] | IC50 [9] [nM] | Compound | Activity [10] | Activity [11] | inhibition [12] | Activity [13] | Activity [14] | Activity [15] | Activity [16] | Activity [17]
1 | > 66 | 3.9 | > 56 | 85 | 88.3 | 84 | 9 | 35 | 78.2 | CC(=O)N[C@@H](CCCCNC(=O)CCCCCNC(=O)[C@H](CCC(N)=O)NC(=O)[C@H](CC(C)C)NC(=O)[C@@H](Cc1c[nH]c2ccccc12)NC(=O)[C@H](Cc1ccccc1)NC(=O)[C@@H](Cc1cccc2ccccc12)NC(=O)[C@@H](N)CCCCN)C(=O)N[C@@H](CC(C)C)C(=O)N[C@@H](CCCNC(=N)N)C(=O)N[C@@H](Cc1cnc[nH]1)C(=O)N[C@@H](Cc1ccc(O)cc1)C(=O)N[C@@H](CC(C)C)C(=O)N[C@@H](CC(N)=O)C(=O)N[C@@H](CC(C)C)C(=O)N[C@@H](CC(C)C)C(=O)N[C@H](C(=O)N[C@@H](CCCNC(=N)N)C(=O)N[C@@H](CCC(N)=O)C(=O)N[C@@H](CCCNC(=N)N)C(=O)N[C@@H](Cc1ccc(O)cc1)C(N)=O)[C@@H](C)O | – | – | – | – | – | – | – | –
2 | – | – | – | – | – | – | – | – | – | CC(=O)N[C@@H](CC(C)C)C(=O)N[C@@H](CCCNC(=N)N)C(=O)N[C@@H](Cc1cnc[nH]1)C(=O)N[C@@H](Cc1ccc(O)cc1)C(=O)N[C@@H](CC(C)C)C(=O)N[C@@H](CC(N)=O)C(=O)N[C@@H](CC(C)C)C(=O)N[C@@H](CC(C)C)C(=O)N[C@H](C(=O)N[C@@H](CCCNC(=N)N)C(=O)N[C@@H](CCC(N)=O)C(=O)N[C@@H](CCCNC(=N)N)C(=O)N[C@@H](Cc1ccc(O)cc1)C(N)=O)[C@@H](C)O (Ac-LRHYLNLLTRQRY-NH2) | inactive | inactive | inactive | inactive | inactive | – | – | –
3 | > 66 | 1.7 | > 56 | 88 | 99.9 | 86 | 14.7 | 46 | 126 | CC(=O)N[C@@H](CCCCNC(=O)CCNC(=O)[C@H](CCC(N)=O)NC(=O)[C@H](CC(C)C)NC(=O)[C@@H](Cc1c[nH]c2ccccc12)NC(=O)[C@H](Cc1ccccc1)NC(=O)[C@@H](Cc1cccc2ccccc12)NC(=O)[C@@H](N)CCCCN)C(=O)N[C@@H](CC(C)C)C(=O)N[C@@H](CCCNC(=N)N)C(=O)N[C@@H](Cc1cnc[nH]1)C(=O)N[C@@H](Cc1ccc(O)cc1)C(=O)N[C@@H](CC(C)C)C(=O)N[C@@H](CC(N)=O)C(=O)N[C@@H](CC(C)C)C(=O)N[C@@H](CC(C)C)C(=O)N[C@H](C(=O)N[C@@H](CCCNC(=N)N)C(=O)N[C@@H](CCC(N)=O)C(=O)N[C@@H](CCCNC(=N)N)C(=O)N[C@@H](Cc1ccc(O)cc1)C(N)=O)[C@@H](C)O | – | – | – | – | – | – | – | –
4 | < 25 | 3.2 | 33 | 82 | 41.7 | 84 | 61.4 | < 25 | 97.1 | CC(=O)NC(CNC(=O)CCC(=O)N[C@@H](CCCCN)C(=O)N[C@H](Cc1cccc2ccccc12)C(=O)N[C@@H](Cc1ccccc1)C(=O)N[C@H](Cc1c[nH]c2ccccc12)C(=O)N[C@@H](CC(C)C)C(=O)N[C@@H](CC(C)C)C(N)=O)C(=O)N[C@@H](CC(C)C)C(=O)N[C@@H](CCCNC(=N)N)C(=O)N[C@@H](Cc1cnc[nH]1)C(=O)N[C@@H](Cc1ccc(O)cc1)C(=O)N[C@@H](CC(C)C)C(=O)N[C@@H](CC(N)=O)C(=O)N[C@@H](CC(C)C)C(=O)N[C@@H](CC(C)C)C(=O)N[C@H](C(=O)N[C@@H](CCCNC(=N)N)C(=O)N[C@@H](CCC(N)=O)C(=O)N[C@@H](CCCNC(=N)N)C(=O)N[C@@H](Cc1ccc(O)cc1)C(N)=O)[C@@H](C)O (stereo not given in full) | inactive | inactive | Active | inactive | inactive | inactive | inactive | inactive
